This is a sample that favours compounds with a hit; in the whole collection about 3.1% have one here.
SENP8 block-1: SENP8 (human) protease inhibition | Q96LD8 | recombinant SENP8, Nedd8 substrate fluorescence | inhibition, % at 20 µM | actives 0.64% (n = 360,000) | AID 602440; in the data active = inhibition mostly above about 40%, no sharp cut-off; inactive = mostly below about 27%
Target sequence (Q96LD8 whole entry, looked up): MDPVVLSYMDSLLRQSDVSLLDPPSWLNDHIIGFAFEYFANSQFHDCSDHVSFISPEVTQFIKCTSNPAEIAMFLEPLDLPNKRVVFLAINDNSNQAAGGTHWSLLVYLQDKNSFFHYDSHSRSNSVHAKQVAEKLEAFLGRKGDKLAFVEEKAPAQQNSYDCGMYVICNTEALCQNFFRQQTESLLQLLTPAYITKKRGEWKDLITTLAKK
Apaf-1 inh: inhibitors of human Apaf-1 apoptosome | O14727 | reconstituted apoptosome caspase-3 activity, DEVD-Rh110 fluorescence | inhibition, % at 20 µM | actives 0.71% (n = 330,000) | AID 489030; active = inhibition of at least 40% at 20 µM;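 also: plate controls were DMSO wells for no effect and DEVD-CHO caspase inhibitor wells for full effect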
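Assay system – apoptosome proteins · Medium – Hepes buffer, pH 7.5 · Also added – cytochrome c with DEVD-Rh110 · Timing – 30 min compound preincubation, 50 min activation, room temperature · Detection – Rh110 fluorescence, excitation 480 nm, emission 540 nm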
UBC13 inh: human UBC13 polyubiquitination inhibition; P61088; UBC13 polyubiquitin chain formation, TR-FRET; inhibition, % at 20 µM; actives 0.47% (n = 330,000); AID 485273; in the data active = inhibition above about 45%, passing the limit was not always enough
SENP6 block: SENP6 protease inhibition; Q9GZR1; Recombinant SENP6 catalytic domain, aminoluciferin luminescence; inhibition, % at 10 µM; actives 1.8% (n = 330,000);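 active = inhibition above about 50% at the single tested dose, limit read from the data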;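 also: plate controls were DMSO wells with enzyme for no effect and DMSO wells lacking enzyme for full effect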
Target sequence (Q9GZR1 628-1112 limits assumed): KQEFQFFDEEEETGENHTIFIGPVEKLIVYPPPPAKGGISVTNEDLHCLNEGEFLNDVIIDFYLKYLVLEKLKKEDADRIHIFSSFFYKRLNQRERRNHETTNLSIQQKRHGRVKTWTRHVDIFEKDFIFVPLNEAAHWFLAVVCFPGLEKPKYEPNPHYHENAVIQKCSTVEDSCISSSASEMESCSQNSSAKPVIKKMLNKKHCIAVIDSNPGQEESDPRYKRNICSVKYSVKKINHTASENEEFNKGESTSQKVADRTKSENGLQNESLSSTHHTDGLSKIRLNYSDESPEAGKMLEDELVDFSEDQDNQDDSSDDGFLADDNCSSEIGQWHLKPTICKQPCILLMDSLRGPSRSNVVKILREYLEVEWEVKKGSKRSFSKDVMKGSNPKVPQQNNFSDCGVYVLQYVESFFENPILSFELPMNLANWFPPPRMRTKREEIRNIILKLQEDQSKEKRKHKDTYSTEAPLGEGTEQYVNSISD
SENP8 block-2: SENP8 protease inhibition | Q96LD8 | purified SENP8, Z-RLRGG-aminoluciferin cleavage, luminescence | actives 1.2% (n = 330,000) | inhibition, % at 10 µM | AID 2540; in the data active = inhibition above about 50%
SENP7 block: inhibitors of human SENP7 protease; Q9BQF6; recombinant SENP7, Z-RLRGG-aminoluciferin luminescence, 40 min; inhibition, % at 5 µM; actives 1.5% (n = 330,000);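 active = inhibition above about 50% at the single test dose, limit read from the data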;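 also: plate controls were DMSO with enzyme for no effect and no enzyme buffer wells for full effect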
SENP8 confirm: confirmation of human SENP8 protease inhibitors. shares compounds with SENP7 block. Recombinant SENP8, Z-RLRGG-aminoluciferin luminescence, 60 min. inhibition, % at 12.5 µM. actives 40% (n = 6,200);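 active = mean inhibition across replicates above about 50%, limit read from the data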
SENP6 conf: confirmation of human SENP6 protease inhibitors; recombinant SENP6, Z-RLRGG-aminoluciferin luminescence; shares compounds with SENP7 block; inhibition, % at 12.5 µM; actives 58% (n = 6,200)
SENP7 conf: confirmation of human SENP7 protease inhibitors. shares compounds with SENP7 block. recombinant SENP7, Z-RLRGG-aminoluciferin luminescence, 40 min. inhibition, % at 12.5 µM. actives 69% (n = 6,200). AID 488917
Casp3 select: selectivity test for SENP inhibitors: human caspase-3 inhibition; shares compounds with SENP7 block; purified caspase-3, Z-DEVD-aminoluciferin luminescence, 60 min; inhibition, % at 12.5 µM; actives 60% (n = 6,200);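 active = mean inhibition above about 50%, limit read from the data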;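 also: plate controls were enzyme with DMSO for no effect and wells without caspase-3 for full effect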
Luc interf: counter-screen for SENP inhibitors: luminescence interference. shares compounds with SENP7 block. Pre-incubated SENP8/Z-RLRGG-aminoluciferin, luciferase luminescence interference. inhibition, % at 12.5 µM. actives 39% (n = 6,200). AID 488919;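 active = mean inhibition above about 50% when retested at one dose, limit read from the data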;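 also: plate controls were DMSO wells with completed reaction for no effect and substrate without enzyme for full effect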
Numbers without * were called inactive; i = inactive; nt = not tested or not shown.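 The calls were made as follows, unless noted: active = mean inhibition above about 50% in the one-dose retest (limit read from the data); inactive = the rest.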

SMILES	SENP8 block-1	Apaf-1 inh	UBC13 inh	SENP6 block	SENP8 block-2	SENP7 block	SENP8 confirm	SENP6 conf	SENP7 conf	Casp3 select	Luc interf
COc1nc(C)ccc1-c1noc(-c2ccccn2)n1	2	-10	13	48	23	53*	45	51*	86*	83*	25
O=C(Nc1cccnc1)c1cc(-c2ccc(F)cc2)on1	16	-29	12	64*	56*	76*	10	22	39	32	2
C=CCOC(=O)c1sc(NC(=O)c2ccco2)nc1C	-43	6	-7	49	15	56*	12	16	18	31	5
O=C(O)CCC(=O)c1ccc2c(c1)OCCO2	-5	-2	2	3	-2	5	nt	nt	nt	nt	nt
Cc1cccc(C)c1C(O)c1ncc(-c2ccc(F)cc2)[nH]1 (stereo not drawn)	5	nt	nt	nt	nt	nt	nt	nt	nt	nt	nt
O=C(/C=C\Nc1cccc(F)c1)c1cccs1	-284	7	1	94*	89*	92*	96*	97*	102*	93*	95*
Cc1nn(-c2ccccc2)c(C)c1/C=N/Nc1nc2ccccc2[nH]1	-294	14	1	39	74*	75*	84*	84*	94*	74*	83*
CC(C)C[C@H]1CN(CCCC[C@H]2CNC(=O)C(=O)N2CCc2ccc(O)cc2)C(=O)C(=O)N1CCc1ccc(O)cc1	7	nt	nt	nt	nt	nt	nt	nt	nt	nt	nt
Clc1cnc(N/N=C/c2cccs2)c(Cl)c1	-36	4	0	10	10	3	nt	nt	nt	nt	nt
Cc1ccc(/C=N/c2sc3c(c2C#N)CCCCC3)o1	23	9	1	97*	87*	0	94*	95*	100*	69*	77*
CC(C)C(=O)N1CCCC1(C)C(=O)Nc1cccc(Oc2ccccc2)c1 (stereo not drawn)	2	nt	nt	nt	nt	nt	nt	nt	nt	nt	nt
COc1ccc(-c2cc(-c3ccc(OC)c(OC)c3)n[nH]2)c(O)c1	16	14	12	94*	93*	96*	97*	98*	102*	86*	95*
Cc1cccn2c1nc(=S)n2C(=O)c1ccco1	-10	nt	nt	nt	nt	nt	nt	nt	nt	nt	nt
OC(c1ccc(Cl)c(F)c1)c1ncc(-c2cccc(C(F)(F)F)c2)[nH]1 (stereo not drawn)	3	nt	nt	nt	nt	nt	nt	nt	nt	nt	nt
CC(C)(C)c1ccc(C(=O)Nc2ccc([N+](=O)[O-])cn2)cc1	20	2	-7	-38	-19	12	nt	nt	nt	nt	nt
CC1=C(C(=O)N2CCCCCC2)CC(CC(=O)NC2CCCC2)C(=O)N1Cc1ccc(C(C)(C)C)cc1 (stereo not drawn)	15	nt	nt	nt	nt	nt	nt	nt	nt	nt	nt
Fc1ccccc1CSc1nc2ccccc2[nH]1	16	7	-3	83*	79*	85*	86*	85*	96*	83*	86*
COCCNC(=O)C1(C)CCCN(Cc2ccc(Oc3ccccc3)cc2)C1 (stereo not drawn)	13	nt	nt	nt	nt	nt	nt	nt	nt	nt	nt
Nc1ccc2nc(-c3ccc(Cl)cc3)[nH]c2c1	-433	27	-2	75*	66*	63*	80*	81*	54*	45	81*
O=C(Nc1ccc(OC(=O)c2cccs2)cc1)c1ccco1	28	9	10	87*	67*	82*	72*	72*	94*	77*	44
COc1cc(C(=O)Nc2sc3c(c2C(=O)O)CCC3)cc(OC)c1OC	-198	7	2	22	-1	8	nt	nt	nt	nt	nt
Cc1ccccc1N=Nc1c(N)n[nH]c1N	33	-2	-13	4	-2	2	nt	nt	nt	nt	nt
CCCCN(C=O)c1c(CC)nc2ccc(C(=O)NCc3cccs3)cn12	-89	nt	nt	nt	nt	nt	nt	nt	nt	nt	nt
N#CC(c1ccc(N)cc1)C(CC(=O)c1ccccc1)c1ccccc1 (stereo not drawn)	9	nt	nt	nt	nt	nt	nt	nt	nt	nt	nt
CN1C(=O)[C@H]2[C@@H](c3ccc(C(F)(F)F)cc3)N[C@]3(CCCN(Cc4ccc(C(F)(F)F)cc4)C3=O)[C@H]2C1=O	6	nt	nt	nt	nt	nt	nt	nt	nt	nt	nt
SMILES	SENP8 block-1	Apaf-1 inh	UBC13 inh	SENP6 block	SENP8 block-2	SENP7 block	SENP8 confirm	SENP6 conf	SENP7 conf	Casp3 select	Luc interf
CCO/C=C1/C(=O)N(c2ccc(OC)cc2)C(=O)c2ccccc21	-351	23	0	63*	6	26	26	70*	36	25	-2
O=C(CSc1ccsc1[N+](=O)[O-])NCCc1ccc(Cl)cc1	2	5	-1	0	-4	-4	nt	nt	nt	nt	nt
CC(=O)c1sc(NC(=O)c2ccc3c(c2)OCO3)nc1C	-35	8	-14	80*	70*	82*	63*	77*	95*	88*	77*
COc1cccc(NC(=O)c2ccc3c(c2)OCO3)c1	29	-5	-7	93*	88*	96*	-1	90*	100*	95*	90*
COC(=O)C[C@@H]1C=C[C@@H](NS(=O)(=O)c2ccc(OC)cc2)[C@@H](CO)O1	9	nt	nt	nt	nt	nt	nt	nt	nt	nt	nt
C#CCOCCOCCOCCNc1nc(N2CCN(C(=O)[C@H](CC(N)=O)n3cc(C(N)[C@@H](C)CC)nn3)CC2)nc(N2CCN(C(=O)[C@H](CCCCN)n3cc([C@@H](N)CC(N)=O)nn3)CC2)n1 (stereo partly drawn)	20	6	15	-11	-6	11	nt	nt	nt	nt	nt
Cc1ccc(N/C=C/C(=O)c2ccc(C)cc2)cc1	-296	-1	-8	-13	-21	19	nt	nt	nt	nt	nt
COc1cc(N(Cc2ccccc2)Cc2ccccc2)c2ncn(C(C)C)c2c1	16	11	10	14	4	6	nt	nt	nt	nt	nt
c1ccc2nc(-c3nc4ccccc4[nH]3)ccc2c1	-469	7	17	97*	97*	100*	95*	98*	103*	98*	49
Cc1ccc(-c2nnc(-c3ccc4ccccc4c3)o2)cc1	-367	nt	nt	nt	nt	nt	nt	nt	nt	nt	nt
Cc1nc(N/N=C\c2ccc3c(c2)OCO3)sc1C	-68	-4	1	50*	-1	3	37	44	75*	21	36
Cc1ccnc(NS(=O)(=O)c2ccc(NC(=O)C(C)(C)C)cc2)n1	6	-29	2	89*	4	-2	12	11	-3	1	3
O=c1[nH]c2ccccc2nc1/C=C/c1ccc(F)cc1	-399	11	-4	64*	59*	55*	26	26	23	19	10
COC(=O)c1[nH]c2ccc(C)cc2c1NC(=O)Oc1ccccc1	i	-11	8	82*	51*	7	1	4	12	8	8

Assay outcomes (PubChem BioAssay)
